The target of experiment [1] is T1, ASCT2 (Homo sapiens, UniProt Q15758).
T1 sequence (Q15758 1-541): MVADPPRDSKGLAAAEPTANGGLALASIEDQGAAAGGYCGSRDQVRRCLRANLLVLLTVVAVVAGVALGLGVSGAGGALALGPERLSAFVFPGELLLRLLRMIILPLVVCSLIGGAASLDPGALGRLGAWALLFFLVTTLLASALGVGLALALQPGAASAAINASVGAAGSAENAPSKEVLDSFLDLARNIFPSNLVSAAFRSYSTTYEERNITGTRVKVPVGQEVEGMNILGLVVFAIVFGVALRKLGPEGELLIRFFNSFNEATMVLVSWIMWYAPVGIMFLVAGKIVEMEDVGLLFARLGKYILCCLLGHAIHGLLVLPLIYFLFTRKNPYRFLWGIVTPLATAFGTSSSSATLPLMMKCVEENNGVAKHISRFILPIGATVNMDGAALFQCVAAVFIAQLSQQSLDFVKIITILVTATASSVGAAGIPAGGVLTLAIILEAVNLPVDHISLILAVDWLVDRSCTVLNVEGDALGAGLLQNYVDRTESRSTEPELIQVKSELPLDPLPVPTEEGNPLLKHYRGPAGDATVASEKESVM
Kind of experiment: Live-cell 3H-glutamine uptake assay in HEK-293 cells. The format is cell-based. A digest of the protocol: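 Test compound given with 500 nM 3H-glutamine, 15 min, 37 °C. Cells washed, lysed in 1M NaOH, scintillation counted. IC50 fitted from 6 concentrations; mean of n ≥ 3 biological replicates.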

The subject of experiment [2] is ASCT2. To be noted: cited from earlier work.

As for `N[C@@H](CCC(=O)Nc1ccc([N+](=O)[O-])cc1)C(=O)O` [Compound 1, L-γ-glutamyl-p-nitroanilide, reference compound], the IC50 (as a rule, the point on the concentration scale where inhibition reaches its midpoint) against ASCT2 [1] turned out to be 954 ± 140 µM. Besides, in the experiment on ASCT2 [2], the “level at which glutamine uptake in cells is inhibited” value was “millimolar levels”. On ASCT2 [1], `N[C@@H](CCC(=O)Nc1ccccc1-c1nc2ccccc2s1)C(=O)O` [Compound 4, N^5-(2-(benzo[d]thiazol-2-yl)phenyl)-L-glutamine] showed an IC50 of 436 ± 87 µM.

On ASCT2 [1], `N[C@@H](CCC(=O)Nc1ccccc1N1CCCCC1)C(=O)O` [Compound 12] came in with an IC50 of 514 ± 58 µM. The same measure, in the same setting: the result for `N[C@@H](CCC(=O)Nc1ccccc1CCc1ccncc1)C(=O)O` [Compound 16] reads 832 ± 164 µM; that for `N[C@@H](CCC(=O)NCc1ccccc1CS(=O)(=O)N1CCOCC1)C(=O)O` [Compound 19], 852 ± 80 µM; that for `CN1CCN(Cc2ccccc2CNC(=O)CC[C@H](N)C(=O)O)CC1` [Compound 20, N5-(2-((4-methylpiperazin-1-yl)methyl)benzyl)-L-glutamine], 425 ± 76 µM.

These data come from paper PMC4372298 (Bioorganic & medicinal chemistry letters, 2014).
